# Assay outcomes from PubChem.
# AHR activator: human AHR activation; AHR-responsive luciferase reporter cells, luminescence; activation, % at 5 µM; actives 2.5% (n = 320,000); in the data active means activation above about 47%;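 further: 0% = vehicle wells and 100% = reference agonist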
# Target sequence (P35869 whole entry, looked up): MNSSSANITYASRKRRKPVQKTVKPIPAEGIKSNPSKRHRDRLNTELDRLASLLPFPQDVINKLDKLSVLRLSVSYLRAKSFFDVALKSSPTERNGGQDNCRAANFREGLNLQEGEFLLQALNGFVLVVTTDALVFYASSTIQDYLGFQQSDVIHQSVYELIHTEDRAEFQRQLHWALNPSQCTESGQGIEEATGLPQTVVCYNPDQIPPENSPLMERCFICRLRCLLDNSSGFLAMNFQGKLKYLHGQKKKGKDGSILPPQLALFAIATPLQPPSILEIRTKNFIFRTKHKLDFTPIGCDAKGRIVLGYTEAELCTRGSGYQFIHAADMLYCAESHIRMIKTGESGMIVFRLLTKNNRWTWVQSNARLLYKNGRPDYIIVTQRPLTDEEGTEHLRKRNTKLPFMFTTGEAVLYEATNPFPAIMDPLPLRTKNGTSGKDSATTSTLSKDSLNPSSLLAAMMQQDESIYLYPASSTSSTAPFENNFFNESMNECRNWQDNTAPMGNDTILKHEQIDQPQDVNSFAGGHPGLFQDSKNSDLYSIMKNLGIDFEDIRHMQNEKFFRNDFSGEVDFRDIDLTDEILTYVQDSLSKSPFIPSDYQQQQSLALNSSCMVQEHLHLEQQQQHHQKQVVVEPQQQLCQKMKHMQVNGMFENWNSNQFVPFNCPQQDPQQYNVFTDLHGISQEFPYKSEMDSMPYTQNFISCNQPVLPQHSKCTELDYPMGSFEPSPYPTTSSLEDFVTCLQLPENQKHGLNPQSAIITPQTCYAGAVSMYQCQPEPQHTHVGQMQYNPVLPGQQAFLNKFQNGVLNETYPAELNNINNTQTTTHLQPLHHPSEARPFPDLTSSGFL
# GAA850 FXN act: increases GAA850 frataxin promoter reporter activity. activation, % at 6 µM. actives 0.56% (n = 360,000). AID 540364. HEK293 lucGAA850 FXN promoter luciferase reporter, 24 h; percent of 10 µM SAHA response;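 active means activation above the average of all compounds screened plus 3 SD, cutoff fixed separately per campaign, cut at about 7.5% in these data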;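 further: 0% = DMSO wells and 100% = 10 µM SAHA wells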
# SR-BI HDL uptake: mouse SR-BI HDL lipid transfer inhibition; Q61009; ldlA[mSR-BI] CHO cells, DiI-HDL uptake fluorescence, 3 h; inhibition, % at 12.5 µM; actives 0.96% (n = 320,000);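 active means mean replicate inhibition of at least 70% and a set share of replicates each scoring 70 or more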;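 further: 0% = median of neutral control wells and 100% = median of positive control wells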
# ABCB6 inh MLPCN: inhibitors of human ABC transporter ABCB6; K562-ABCB6 porphyrin accumulation, flow cytometry, 1 h; stronger effect = lower value; fluorescence ratio to DMSO, % at 10 µM; actives 0.19% (n = 360,000); AID 602162;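 active means fluorescence ratio to DMSO below 75%, the collection mean minus 3 SD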;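 further: signal is porphyrin accumulated inside mitochondria; 100% equals median channel fluorescence of DMSO control wells; lower ratio means ABCB6 inhibition with less porphyrin fluorescence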
# HIF activator: HIF pathway transcriptional activation. activation, % at 7.5 µM (by protocol). U2OS HRE-luciferase reporter, luminescence; normalized: DMSO 0%, desferrioxamine 100%. actives 0.32% (n = 300,000);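 active means mean activation of at least 10% of the iron chelator positive control signal, with at least half of replicates also reaching 10%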
# SR-BI DiI-HDL act: activators of SR-BI mediated HDL lipid uptake; CHO ldlA[mSR-BI] cells, DiI-HDL uptake fluorescence, 3 h; 100 = double the neutral-control signal; activation, % at 12.5 µM; actives 0.096% (n = 320,000); AID 504775;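 active means mean replicate activation of at least 60% and every replicate at or above 60%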;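 further: 0% = median plate neutral-control signal and 100% = twice that signal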
#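 system = CHO ldlA[mSR-BI] cells, LDL receptor-null, SR-BI overexpressing | medium = Ham's F12 with 0.5% BSA, HEPES 25 mM, pH 7.4 | probe or stimulus = DiI-HDL 10 µg/mL | compound dosing = single-point compound dose | incubation = compound exposure 3 h, 37 °C | technique = DiI fluorescence, bottom read | read-out = cell-associated DiI fluorescence as measure of HDL uptake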
# The depositor's hits bear a star; nt = no result shown. Rows were chosen to be rich in hits. Some 3.9% of all compounds tested hit in one or more screens of this group.
SMILES,AHR activator,GAA850 FXN act,SR-BI HDL uptake,ABCB6 inh MLPCN,HIF activator,SR-BI DiI-HDL act
O=C(COc1cccc(F)c1)Nc1nc(-c2cccnc2)cs1,53.7*,1.4,6.8,103.0,nt,-6.8
O=C1C(C=Nc2ccccc2O)=C(O)c2ccccc21,43.3,3.2,52.4,98.0,0.2,-52.4
Cc1ncoc1C(=O)N1CCCC(N2CCN(c3cccc(C(F)(F)F)c3)CC2)C1 (configuration not stated),55.1*,-0.8,-20.4,102.0,0.5,nt
Cc1cc([N+](=O)[O-])nn1Cc1ccc(C(=O)N/N=C/c2ccc(O)cc2O)cc1,1.1,-5.4,41.1,81.0,21.1*,-41.2
CCOc1cc(NC(=O)c2ccco2)c(OCC)cc1NC(=O)c1cc(OC)c(OC)c(OC)c1,26.9,-1.8,59.5,96.0,0.0,-59.5
COc1ccc(C(=O)N/N=C(\c2ccccc2)c2ccccn2)cc1,15.1,0.3,9.7,100.0,49.5*,-9.7
CCOC(=O)C(=CNc1ccc(NC2=NCC(C)S2)cc1)C(=O)OCC (configuration not stated),-1.1,-8.8,24.9,100.0,17.3*,-24.9
CCOc1ccc(Cc2noc3c2C(=O)CC(C)(C)C3)cc1OCC,13.8,0.1,-1.8,104.0,-0.4,1.8
CCNC(=S)N/N=C/c1cc(Br)cc(Br)c1OC,62.9*,-2.2,49.0,94.0,-0.3,-49.0
O=C(c1ccccc1)c1ccc2ccccc2c1,nt,2.7,nt,98.0,nt,nt
Cc1cc(NC(=O)c2c([N+](=O)[O-])c(C)nn2C)no1,70.4*,-2.1,-36.5,98.0,0.0,36.5
CCOc1ccc(N(CC(=O)NCCSCc2ccco2)S(=O)(=O)c2ccc(F)cc2)cc1,-1.3,-0.7,-6.4,89.0,-1.0,6.4
Cc1ccc(-c2c3c(nc4sc(C(N)=O)c(N)c24)CCC3)cc1,-3.5,-3.9,20.7,115.0,2.6,-20.7
CN(C(=O)COC(=O)C1=COCCO1)C1(C#N)CCCCC1,-1.4,1.4,-2.5,89.0,nt,2.5
O=C(Nc1nc(-c2ccncc2)cs1)c1ccc(S(=O)(=O)N2CCOCC2)cc1,-2.1,2.3,-1.2,95.0,nt,1.2
O=C1/C(=C\c2ccc(O)c(O)c2)SC(=S)N1Cc1ccccc1,nt,3.8,82.9*,464.0,-49.7,-82.9
Cc1cc(C)n2nc(SCC(=O)Nc3ccccc3)nc2n1,0.3,-1.1,-25.5,98.0,-0.5,25.5
N#CC(C#N)=CC1=C2OC(c3ccccc3)=CC(c3ccccc3)=C2CCC1,1.5,-1.1,116.4*,98.0,-0.5,-116.5
C=CCn1c(O)c(N=NC(=O)OC(C)(C)C)c2ccccc21,30.1,-0.1,-7.1,100.0,0.3,7.1
COc1ccc(/C=N\NC(=O)c2cccc(F)c2)cc1COc1ccccc1,63.9*,0.7,51.2,91.0,0.8,-51.2
Oc1ccc(Cl)cc1-c1cc(-c2ccccc2Cl)[nH]n1,27.5,1.6,nt,90.0,0.6,nt
O=C(c1ccc(Cl)cc1)N1N=CCC1(O)c1ccc(Cl)cc1 (configuration not stated),5.0,-0.7,88.4*,102.0,-1.3,-88.4
CCN(CC)C(=O)c1[nH]cnc1C(=O)Nc1ccc(Cl)cc1,74.7*,2.8,20.0,99.0,nt,-20.0
CCCc1cc(NCCCn2ccnc2)n2nc(C)c(-c3ccccc3)c2n1,62.6*,-1.4,-2.4,98.0,0.0,2.4
Cc1ccnc(NC(=O)/C=C/c2ccccc2Cl)c1,15.6,1.7,10.3,91.0,0.0,-10.3
SMILES,AHR activator,GAA850 FXN act,SR-BI HDL uptake,ABCB6 inh MLPCN,HIF activator,SR-BI DiI-HDL act
Cn1c(=O)cc(C(=O)N/N=C/c2ccc(F)cc2)[nH]c1=O,-0.4,0.8,-3.3,98.0,11.8*,3.3
Cc1ccc(-c2nc3ccccc3n2C)o1,10.7,5.7,1.3,96.0,1.4,-1.3
COc1ccc(NC(=O)Nc2cc3oc4ccccc4c3cc2OC)cc1,73.6*,0.3,98.1*,101.0,0.2,-98.1
CCOc1ccc(CN(CCO)CCO)cc1C(=O)OC,-0.6,-0.2,-19.2,103.0,-0.4,19.2
NC(=S)N/N=C/c1ncc(C(F)(F)F)cc1Cl,5.7,-6.1,73.2*,97.0,0.3,-73.2
COc1ccc(-c2oc3ccccc3c2C#Cc2cncn2C)cc1,48.6*,-2.6,78.9*,97.0,nt,-78.9
O=C(Nc1ccccc1)[C@@H]1[C@@H]2C(=O)N(c3ccc(F)cc3)C(=O)[C@@H]2[C@H]2C=CC=NN21,15.3,1.0,-3.2,98.0,1.1,3.2
O=C(CCn1c(=S)[nH]c2ccccc2c1=O)NCCSCc1ccccc1,0.9,1.6,-8.9,95.0,-0.6,8.9
CC(Oc1ccccc1)C(=O)Nc1nc(-c2ccncc2)cs1 (configuration not stated),47.2*,1.5,11.8,101.0,nt,-11.8
COc1ccccc1NC(=S)N=Nc1c(O)[nH]c2ccc(Br)cc12,20.9,-0.6,45.7,95.0,0.8,-45.7
COc1cc(C(=O)N2CCCc3ccccc32)c([N+](=O)[O-])cc1OC,0.5,1.8,-1.9,100.0,-0.9,1.9
COc1ccccc1N1CCN(S(=O)(=O)c2ccc3c4c(cccc24)C(=O)N3C)CC1,nt,nt,nt,nt,-0.3,nt
Cc1nn(C)cc1CNC(=O)c1cccc(Cl)c1,-1.6,-1.4,-24.0,98.0,-0.2,24.0
COc1ccc2sc(-c3ccccc3OC)c(-c3ccc(OC)nc3)c2c1,24.1,-0.3,33.2,96.0,nt,-33.2
CC1=CC2=NC(=O)/C(=C\c3ccc(-c4cccc(Cl)c4)o3)C(=N)N2O1,69.9*,2.2,49.0,114.0,-0.1,-49.0
COc1ccc2[nH]cc(C(=O)NCCc3ccccc3)c(=O)c2c1,74.4*,2.4,10.0,103.0,2.2,-10.0
Cc1ccc(C2=NOC(=O)/C2=C\c2ccccc2)cc1,0.4,0.1,nt,100.0,31.2*,nt
COc1ccc(NS(=O)(=O)c2ccc(C)c(C(=O)NNC(=O)c3ccccc3O)c2)cc1,8.5,-1.8,96.6*,95.0,0.1,-96.6
CCCOc1ccc(NC(=O)CC2Nc3ccccc3NC2=O)cc1 (configuration not stated),13.3,0.5,-4.8,85.0,0.0,4.8
COC(=O)Nc1ccc(S(=O)(=O)N(C)C)cc1,-1.5,6.5,-8.9,91.0,29.4*,8.9
O=C(Nc1ccc2ncccc2c1)c1ccccc1Br,-0.8,3.8,-213.7,99.0,4.4,213.7*
CC(=O)Nc1ccc(NC(=O)c2cc(-n3cnnc3)ccc2Cl)cc1,-1.3,-1.6,16.3,106.0,-0.1,-16.3
